Source: paper PMC3166626 (Nature immunology, 2010)
Entries after “also recorded” stand apart in the source; their conditions may differ. One block for each substance: values may come before it.

Tests used:
T cell clone BDC-2.5 = assay: IFN-γ response of T cell clone BDC-2.5; type: cell-based, NOD mouse; settings: ChgA-derived peptides 5–500 μM; two experiments, single measurements (Fig. 6a,c)
Summary of the method: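 Cultures held 2 × 10⁴ BDC-2.5 T cells and 2.5 × 10⁴ NOD peritoneal exudate cells as I-A^g7 APCs. Chromogranin A-derived peptides were added at 5–500 μM. Controls were beta cell tumor membrane preparation, a positive mimotope peptide and an irrelevant moth cytochrome c peptide. IFN-γ was measured by specific ELISA. Two experiments, single measurement per concentration. Stimulatory capacity was calculated relative to the reference peptide.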

I-A^g7 = assay: Peptide binding to I-A^g7; parameters: species or system NOD mouse; settings: inhibition of bio-pHEL (11 μM) binding to soluble I-A^g7, pH 5.6, overnight, 21°C, ELISA; average of two experiments (Fig. 6b,c)
Summary of the method: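 Soluble I-A^g7 carrying covalently linked pHEL, thrombin-treated to cleave the peptide linker. Diluted in PBS, captured on OX6-coated wells, washed. Bound probe detected with alkaline phosphatase–Extravidin and […]. Controls: mimotope peptide (positive), I-E^k-binding moth cytochrome c peptide (negative). Reported as percent of uninhibited probe binding.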

BDC T cell clones [1] = settings: presented in the context of I-A^g7; cited from earlier work
BDC T cell clones [2] = assay: In vitro activation of the BDC T cell clones; type: cell-based, NOD mouse
Summary of the method: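 The three BDC clones (2 × 10⁴ responder cells each) were cultured with 2.5 × 10⁴ NOD peritoneal exudate cells as APCs. Soluble synthetic test peptides were titrated alongside a mimotope peptide and beta cell tumor membrane preparation as the control antigen. IFN-γ (ng/ml) was measured by specific ELISA. At least two separate experiments, single measurement at each peptide concentration.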

Binding to I-A^g7 (I-A^g7): did not bind to I-A^g7
Substance: ED9: WD5 extended by the same 4 amino acids at the N-terminus (EDKRWSRMD)
Stimulatory activity on BDC-2.5 (IFN-γ response) (T cell clone BDC-2.5): failed to stimulate BDC-2.5

Substance: insulin: insulin, to which the BDC clones are not responsive
Response of BDC clones in vitro (BDC T cell clones [1]): not responsive

Substance: RLGLWVRME [pS3]
Potency in activating the BDC clones relative to WE14 (BDC T cell clones [2]; pS3 vs synthetic WE14): at least 1000 fold

Substance: WSRMDQLAKELTAE [WE14]
Binding to I-A^g7 (I-A^g7): bound to I-A^g7, although not nearly as well as the pS3 mimotope; also recorded: bound I-A^g7
Activation of the BDC T cell clones (BDC T cell clones [2]; in vitro, presented by I-A^g7 APCs): activated the ChgA-specific T cell clones in vitro; also recorded: potently stimulated all three of the BDC clones; also recorded: the clones were activated
Potency relative to beta cell (tumor) antigen preparation (BDC T cell clones [2]; synthetic WE14 vs β-Mem): considerably less potent than the antigen preparation from the beta cell adenoma tumor

Substance: WA8: C-terminal truncation of WE14 (WSRMDQLA)
Stimulatory activity on BDC-2.5 (IFN-γ response) (T cell clone BDC-2.5): decreasing stimulatory activity

Binding to I-A^g7 (I-A^g7): no effect on I-A^g7 binding
Substance: EE18: WE14 extended by 4 amino acids at the N-terminus (EDKRWSRMDQLAKELTAE)
Stimulatory activity on BDC-2.5 (IFN-γ response) (T cell clone BDC-2.5): eliminated the BDC-2.5 response

Substance: WSRMD [WD5]
Stimulatory activity on BDC-2.5 (IFN-γ response) (T cell clone BDC-2.5): lacked any stimulatory activity

Substance: WL11: WE14 truncated by 3 C-terminal amino acids (WSRMDQLAKEL)
Stimulatory activity on BDC-2.5 (IFN-γ response) (T cell clone BDC-2.5): decreasing stimulatory activity
Binding to I-A^g7 (I-A^g7): reduced binding to a level indistinguishable from the negative control peptide
